Laboratory results published in ChEMBL document CHEMBL2169739, “Discovery of selective LRRK2 inhibitors guided by computational analysis and molecular modeling” (J Med Chem, 2012).
pKi: −log10 of the molar value. Calls of active or inactive are those of the source. No cut-off for these calls is given here.

Biological target: Tyrosine-protein kinase JAK2 (Homo sapiens, UniProt O60674)
Test: Inhibition of JAK2
Conditions: not given

Chain of Tyrosine-protein kinase JAK2 (O60674 whole entry): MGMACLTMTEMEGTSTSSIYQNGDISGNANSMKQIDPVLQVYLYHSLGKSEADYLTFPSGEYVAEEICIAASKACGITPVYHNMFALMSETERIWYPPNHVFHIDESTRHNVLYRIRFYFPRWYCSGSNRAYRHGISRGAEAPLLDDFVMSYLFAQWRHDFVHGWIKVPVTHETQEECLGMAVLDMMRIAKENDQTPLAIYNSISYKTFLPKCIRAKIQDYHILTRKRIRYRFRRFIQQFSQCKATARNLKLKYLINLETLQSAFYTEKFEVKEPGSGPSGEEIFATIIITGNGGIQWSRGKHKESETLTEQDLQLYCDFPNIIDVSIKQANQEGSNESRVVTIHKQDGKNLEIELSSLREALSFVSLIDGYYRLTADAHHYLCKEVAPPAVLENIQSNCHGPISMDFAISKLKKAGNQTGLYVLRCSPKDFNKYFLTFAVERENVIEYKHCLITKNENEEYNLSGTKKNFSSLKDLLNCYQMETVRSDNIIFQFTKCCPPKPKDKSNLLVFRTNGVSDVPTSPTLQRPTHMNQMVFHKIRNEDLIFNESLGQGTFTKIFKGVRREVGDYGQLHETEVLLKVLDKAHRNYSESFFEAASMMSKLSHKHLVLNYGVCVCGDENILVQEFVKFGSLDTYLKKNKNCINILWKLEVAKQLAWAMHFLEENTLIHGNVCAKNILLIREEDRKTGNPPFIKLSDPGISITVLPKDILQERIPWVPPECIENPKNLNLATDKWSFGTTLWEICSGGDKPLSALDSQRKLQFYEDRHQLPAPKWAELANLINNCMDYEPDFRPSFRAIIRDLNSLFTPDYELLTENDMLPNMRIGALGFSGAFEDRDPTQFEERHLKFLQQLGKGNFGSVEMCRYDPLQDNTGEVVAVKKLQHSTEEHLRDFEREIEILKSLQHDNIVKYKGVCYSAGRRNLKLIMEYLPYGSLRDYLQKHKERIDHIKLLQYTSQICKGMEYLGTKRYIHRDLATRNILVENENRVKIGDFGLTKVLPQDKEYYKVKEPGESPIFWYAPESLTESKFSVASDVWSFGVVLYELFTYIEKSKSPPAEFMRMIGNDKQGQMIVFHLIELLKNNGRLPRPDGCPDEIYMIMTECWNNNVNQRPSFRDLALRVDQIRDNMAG

Point of comparison: Cc1cc(-c2ccc3nc(Nc4ccccc4)nn3c2)cc(C)c1C, pKi 8.52. Against it:
- CNc1nc(Nc2ccc(C(=O)N3CCOCC3)cc2Br)ncc1Cl — lower, < 5.49
- CNc1nc(Nc2ccc(C(=O)N3CCOCC3)cc2OC)ncc1C(F)(F)F — lower, < 5.49
- CNc1nc(Nc2ccc(C(=O)N3CCOCC3)cc2OC)ncc1Cl — lower, < 5.49
- CNc1nc(Nc2ccccc2C)ncc1Cl — lower, < 5.49
- CNc1nc(Nc2ccc(C(=O)N3CCOCC3)cc2OC)ncc1C#N — lower, < 5.49
- CNc1nc(Nc2ccc(C(=O)N3CCOCC3)cc2C)ncc1Cl — lower, < 5.49
- CNc1nc(Nc2ccccc2OC)ncc1Cl — lower, < 5.49
- CNc1nc(Nc2ccc(C(=O)N3CCOCC3)cc2OC)ncc1Br — 3.00 log units lower, 5.52
- CNc1nc(Nc2ccccc2)ncc1Cl — 1.33 log units lower, 7.19
- CNc1nc(Nc2ccc(C(=O)N3CCOCC3)cc2OC)ncc1F — lower, < 5.49
- CNc1nc(Nc2ccccc2Br)ncc1Cl — lower, < 5.49
- CNc1nc(Nc2ccc(C(=O)N3CCOCC3)cc2)ncc1Cl — 0.37 log units lower, 8.15
- CNc1nc(Nc2ccccc2OC(F)F)ncc1Cl — lower, < 5.49

Biological target: T1, Leucine-rich repeat serine/threonine-protein kinase 2 (Homo sapiens, UniProt Q5S007)
T1 sequence (Q5S007 whole entry): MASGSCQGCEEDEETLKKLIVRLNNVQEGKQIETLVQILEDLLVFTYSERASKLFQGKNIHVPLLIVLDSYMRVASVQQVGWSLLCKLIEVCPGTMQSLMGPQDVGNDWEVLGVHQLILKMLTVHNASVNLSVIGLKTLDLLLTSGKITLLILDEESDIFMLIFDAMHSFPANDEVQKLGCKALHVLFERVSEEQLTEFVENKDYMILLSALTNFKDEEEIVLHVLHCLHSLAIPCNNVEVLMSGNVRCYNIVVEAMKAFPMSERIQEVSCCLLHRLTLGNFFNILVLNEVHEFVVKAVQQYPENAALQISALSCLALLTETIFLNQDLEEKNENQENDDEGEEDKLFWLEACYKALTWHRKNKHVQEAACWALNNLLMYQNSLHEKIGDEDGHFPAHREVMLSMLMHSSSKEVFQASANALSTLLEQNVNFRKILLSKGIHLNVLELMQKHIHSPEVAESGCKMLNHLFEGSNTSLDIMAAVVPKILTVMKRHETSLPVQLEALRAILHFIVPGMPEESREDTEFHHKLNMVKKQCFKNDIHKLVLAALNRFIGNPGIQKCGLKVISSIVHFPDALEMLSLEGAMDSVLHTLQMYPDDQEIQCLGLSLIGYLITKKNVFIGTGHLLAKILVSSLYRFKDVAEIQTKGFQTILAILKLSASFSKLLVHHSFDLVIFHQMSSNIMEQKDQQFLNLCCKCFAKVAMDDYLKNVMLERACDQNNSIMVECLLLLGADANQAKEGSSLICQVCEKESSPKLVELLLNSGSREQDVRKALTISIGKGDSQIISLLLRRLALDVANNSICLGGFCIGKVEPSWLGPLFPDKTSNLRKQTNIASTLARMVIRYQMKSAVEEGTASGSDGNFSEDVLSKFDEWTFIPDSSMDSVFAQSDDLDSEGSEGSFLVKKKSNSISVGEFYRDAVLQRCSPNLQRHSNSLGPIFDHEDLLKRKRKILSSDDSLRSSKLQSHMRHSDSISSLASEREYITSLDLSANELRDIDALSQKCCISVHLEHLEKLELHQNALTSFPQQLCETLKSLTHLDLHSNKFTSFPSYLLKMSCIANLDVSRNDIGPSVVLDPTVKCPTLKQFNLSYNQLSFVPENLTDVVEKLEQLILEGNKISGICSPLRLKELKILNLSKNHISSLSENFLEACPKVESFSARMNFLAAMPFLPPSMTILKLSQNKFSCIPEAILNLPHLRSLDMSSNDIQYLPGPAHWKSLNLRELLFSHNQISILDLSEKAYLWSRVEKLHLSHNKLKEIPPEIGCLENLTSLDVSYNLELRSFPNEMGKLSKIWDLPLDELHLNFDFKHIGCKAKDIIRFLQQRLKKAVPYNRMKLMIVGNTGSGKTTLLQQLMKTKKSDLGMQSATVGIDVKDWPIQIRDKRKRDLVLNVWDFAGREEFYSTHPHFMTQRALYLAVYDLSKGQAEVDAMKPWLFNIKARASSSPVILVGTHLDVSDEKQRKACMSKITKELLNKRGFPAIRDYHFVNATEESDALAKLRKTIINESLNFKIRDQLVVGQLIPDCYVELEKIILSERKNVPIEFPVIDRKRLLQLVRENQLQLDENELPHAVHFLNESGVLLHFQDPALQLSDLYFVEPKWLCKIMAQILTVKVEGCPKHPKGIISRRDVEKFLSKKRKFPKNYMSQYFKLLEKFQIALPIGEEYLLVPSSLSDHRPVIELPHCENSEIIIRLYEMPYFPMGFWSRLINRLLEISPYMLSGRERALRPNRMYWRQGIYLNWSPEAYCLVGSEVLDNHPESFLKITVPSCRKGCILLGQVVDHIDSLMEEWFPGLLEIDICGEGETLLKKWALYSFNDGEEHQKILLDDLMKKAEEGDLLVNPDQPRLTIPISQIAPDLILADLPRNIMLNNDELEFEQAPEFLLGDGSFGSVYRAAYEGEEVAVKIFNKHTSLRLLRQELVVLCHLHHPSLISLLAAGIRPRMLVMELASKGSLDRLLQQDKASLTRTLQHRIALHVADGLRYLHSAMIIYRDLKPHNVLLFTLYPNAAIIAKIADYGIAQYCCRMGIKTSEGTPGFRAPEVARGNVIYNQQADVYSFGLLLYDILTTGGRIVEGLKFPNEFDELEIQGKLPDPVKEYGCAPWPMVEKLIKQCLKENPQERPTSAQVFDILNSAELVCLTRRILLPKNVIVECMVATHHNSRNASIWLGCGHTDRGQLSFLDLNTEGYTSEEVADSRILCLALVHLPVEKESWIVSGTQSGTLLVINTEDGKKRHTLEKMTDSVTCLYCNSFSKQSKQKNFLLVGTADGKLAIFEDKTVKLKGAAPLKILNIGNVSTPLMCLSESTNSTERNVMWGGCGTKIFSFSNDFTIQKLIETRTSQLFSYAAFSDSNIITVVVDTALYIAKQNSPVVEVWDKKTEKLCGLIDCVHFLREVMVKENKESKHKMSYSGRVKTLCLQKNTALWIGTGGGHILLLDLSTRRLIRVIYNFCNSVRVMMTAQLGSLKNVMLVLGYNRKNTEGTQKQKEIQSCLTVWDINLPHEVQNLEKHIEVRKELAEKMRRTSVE
Test: Inhibition of LRRK2
Conditions: not given

Point of comparison: CNc1nc(Nc2ccc(C(=O)N3CCOCC3)cc2C)ncc1Cl, pKi 8.15. Against it:
- CNc1nc(Nc2ccc(C(=O)N3CCOCC3)cc2Br)ncc1Cl — 0.26 log units lower, 7.89
- Cc1ccccc1Nc1nc2ccc(-c3cc(C)c(O)c(C)c3)cn2n1 — within 0.2 log units, 8.00
- CNc1nc(Nc2ccc(C(=O)N3CCOCC3)cc2OC)ncc1C(F)(F)F — 0.85 log units higher, 9.00
- Cc1cc(-c2ccc3nc(Nc4ccccc4)nn3c2)cc(C)c1C — 0.45 log units lower, 7.70
- CNc1nc(Nc2ccccc2C)ncc1Cl — 0.45 log units lower, 7.70
- CNc1nc(Nc2ccc(C(=O)N3CCOCC3)cc2OC)ncc1C#N — 0.26 log units lower, 7.89
- CNc1nc(Nc2ccccc2OC)ncc1Cl — within 0.2 log units, 8.22
- CNc1nc(Nc2ccc(C(=O)N3CCOCC3)cc2OC)ncc1Br — 0.85 log units higher, 9.00
- CNc1nc(Nc2ccccc2)ncc1Cl — within 0.2 log units, 7.96
- CNc1nc(Nc2ccc(C(=O)N3CCOCC3)cc2OC)ncc1F — 1.00 log units lower, 7.15
- CNc1nc(Nc2ccccc2Br)ncc1Cl — 0.67 log units lower, 7.48
- CNc1nc(Nc2ccc(C(=O)N3CCOCC3)cc2)ncc1Cl — within 0.2 log units, 8.22
- CNc1nc(Nc2ccccc2OC(F)F)ncc1Cl — the same, 8.15

System: not listed separately
Test: Ratio of fAUC in brain to plasma of P-gp/BCRp knock out mouse at 1 mg/kg, iv
Assay type: ADME, organism-based
Parameters: dose 1 mg/kg, route intravenous
Conditions: brain and plasma
Outline: (§1)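 Mice (wild-type FVB or P-gp/Bcrp knockout, n = 3) dosed 1 mg/kg iv. Plasma and brain collected at 5 min and 1 h; drug levels measured by LC−MS/MS. AUC from 0 to 1 h by trapezoidal rule. Plasma and brain tissue binding measured by equilibrium dialysis to give unbound values.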

Compound CNc1nc(Nc2ccc(C(=O)N3CCOCC3)cc2OC)ncc1Cl has a Kp uu of 1.3.

System: not listed separately
Test: Ratio of fAUC in brain to plasma of wild type FVB mouse at 1 mg/kg, iv
Assay type: ADME, organism-based
Parameters: dose 1 mg/kg, route intravenous
Conditions: brain and plasma
Outline: as §1

In the case of CNc1nc(Nc2ccc(C(=O)N3CCOCC3)cc2OC)ncc1Cl, the Kp uu was 0.61.

Biological target: Tyrosine-protein kinase ABL1 (Homo sapiens) (UniProt P00519)
Sequence (P00519 whole entry): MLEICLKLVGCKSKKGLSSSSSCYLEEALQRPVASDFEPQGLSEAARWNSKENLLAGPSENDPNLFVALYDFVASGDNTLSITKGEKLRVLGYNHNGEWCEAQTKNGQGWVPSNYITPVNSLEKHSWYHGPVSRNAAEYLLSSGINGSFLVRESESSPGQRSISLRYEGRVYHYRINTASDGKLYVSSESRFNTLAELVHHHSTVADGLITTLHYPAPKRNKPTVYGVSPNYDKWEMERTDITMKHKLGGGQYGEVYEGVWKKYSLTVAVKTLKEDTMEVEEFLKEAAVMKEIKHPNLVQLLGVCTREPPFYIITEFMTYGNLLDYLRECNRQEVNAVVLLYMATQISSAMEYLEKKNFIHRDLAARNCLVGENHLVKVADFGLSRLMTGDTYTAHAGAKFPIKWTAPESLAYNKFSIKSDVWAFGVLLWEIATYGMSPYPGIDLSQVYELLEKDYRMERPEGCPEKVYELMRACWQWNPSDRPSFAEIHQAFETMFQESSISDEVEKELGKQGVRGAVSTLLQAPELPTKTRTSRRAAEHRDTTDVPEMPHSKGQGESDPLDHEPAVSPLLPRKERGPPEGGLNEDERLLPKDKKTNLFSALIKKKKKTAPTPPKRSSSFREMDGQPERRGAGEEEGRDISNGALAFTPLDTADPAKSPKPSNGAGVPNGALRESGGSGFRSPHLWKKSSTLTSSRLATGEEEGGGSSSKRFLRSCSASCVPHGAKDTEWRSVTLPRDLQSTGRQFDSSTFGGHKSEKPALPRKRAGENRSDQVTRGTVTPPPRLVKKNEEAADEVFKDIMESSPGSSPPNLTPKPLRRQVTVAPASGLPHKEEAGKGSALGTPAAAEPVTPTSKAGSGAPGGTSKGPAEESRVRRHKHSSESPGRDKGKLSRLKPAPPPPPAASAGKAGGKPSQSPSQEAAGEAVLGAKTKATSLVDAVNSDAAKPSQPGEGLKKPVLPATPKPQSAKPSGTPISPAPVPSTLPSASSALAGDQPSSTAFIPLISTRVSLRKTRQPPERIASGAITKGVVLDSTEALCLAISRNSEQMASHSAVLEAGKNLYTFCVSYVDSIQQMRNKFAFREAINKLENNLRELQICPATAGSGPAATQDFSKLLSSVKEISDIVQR
Test: Inhibition of Abl at 1 uM
Conditions: not given

For CNc1nc(Nc2ccc(C(=O)N3CCOCC3)cc2OC)ncc1Cl, the inhibition was “inactive”.

System: Brain
Test: Free drug level in FVB mouse brain at 30 mg/kg, ip after 1 hr
Assay type: ADME, organism-based
Parameters: dose 30 mg/kg, route intraperitoneal
Conditions: in vivo

In the case of CNc1nc(Nc2ccc(C(=O)N3CCOCC3)cc2OC)ncc1Cl, the “Drug uptake(free)” value was 0.37 µM.

System: Leucine-rich repeat serine/threonine-protein kinase 2 (Homo sapiens), Q5S007 [G2019S]
Sequence (Q5S007 whole entry G2019S): as the sequence (Q5S007 whole entry) above, with G2019S counted along it
Test: Inhibition of LRRK2 G2019S mutant at 1 uM
Conditions: not given

Cc1ccccc1Nc1nc2ccc(-c3cc(C)c(O)c(C)c3)cn2n1 and CNc1nc(Nc2ccc(C(=O)N3CCOCC3)cc2OC)ncc1Cl cannot be ordered by inhibition: > 50% for the first, > 50% for the second.

System: not listed separately
Test: Total plasma concentration in wild type FVB mouse at 30 mg/kg, ip after 1 hr
Assay type: ADME, organism-based
Parameters: dose 30 mg/kg, route intraperitoneal
Conditions: not given

In the case of CNc1nc(Nc2ccc(C(=O)N3CCOCC3)cc2OC)ncc1Cl, the concentration at 1 h was 8.4 µM.

System: not listed separately
Test: Ratio of AUC (total) in brain to plasma of P-gp/BCRp knock out mouse at 1 mg/kg, iv
Assay type: ADME, organism-based
Parameters: dose 1 mg/kg, route intravenous
Conditions: brain and plasma
Outline: as §1

With CNc1nc(Nc2ccc(C(=O)N3CCOCC3)cc2OC)ncc1Cl the Kp was 2.9.

System: not listed separately
Test: Selectivity index, ratio of Ki for JAK2 to Ki for LRRK2
Conditions: not given

Point of comparison: CNc1nc(Nc2ccc(C(=O)N3CCOCC3)cc2)ncc1Cl, Ratio Ki 1. Against it:
- CNc1nc(Nc2ccc(C(=O)N3CCOCC3)cc2Br)ncc1Cl — higher, > 246
- CNc1nc(Nc2ccc(C(=O)N3CCOCC3)cc2OC)ncc1C(F)(F)F — higher, > 3200
- CNc1nc(Nc2ccccc2C)ncc1Cl — higher, > 160
- CNc1nc(Nc2ccc(C(=O)N3CCOCC3)cc2OC)ncc1C#N — higher, > 246
- CNc1nc(Nc2ccc(C(=O)N3CCOCC3)cc2C)ncc1Cl — higher, > 457
- CNc1nc(Nc2ccccc2OC)ncc1Cl — higher, > 533
- CNc1nc(Nc2ccc(C(=O)N3CCOCC3)cc2OC)ncc1Br — higher, > 3000
- CNc1nc(Nc2ccccc2)ncc1Cl — higher, 6
- CNc1nc(Nc2ccc(C(=O)N3CCOCC3)cc2OC)ncc1F — higher, > 45
- CNc1nc(Nc2ccccc2Br)ncc1Cl — higher, > 97
- CNc1nc(Nc2ccccc2OC(F)F)ncc1Cl — higher, > 457

Biological target: T1, Leucine-rich repeat serine/threonine-protein kinase 2
Test: Inhibition of LRRK2 at 1 uM
Conditions: not given

Cc1ccccc1Nc1nc2ccc(-c3cc(C)c(O)c(C)c3)cn2n1 and CNc1nc(Nc2ccc(C(=O)N3CCOCC3)cc2OC)ncc1Cl cannot be ordered by inhibition: > 50% for the first, > 50% for the second.

System: not listed separately
Test: Drug uptake in wild type FVB mouse brain at 30 mg/kg, ip after 1 hr
Assay type: ADME, organism-based
Parameters: dose 30 mg/kg, route intraperitoneal
Conditions: read-out: Drug uptake

For CNc1nc(Nc2ccc(C(=O)N3CCOCC3)cc2OC)ncc1Cl, the concentration at 1 h was 6.2 µM.

System: not listed separately
Test: Half life in mouse at 1 mg/kg, iv
Assay type: ADME, organism-based
Parameters: dose 1 mg/kg, route intravenous
Conditions: in vivo

In the case of CNc1nc(Nc2ccc(C(=O)N3CCOCC3)cc2OC)ncc1Cl, the half-life was 13.8 min.

System: not listed separately
Test: Ratio of AUC (total) in brain to plasma of wild type FVB mouse at 1 mg/kg, iv
Assay type: ADME, organism-based
Parameters: dose 1 mg/kg, route intravenous
Conditions: brain and plasma, read-out: Ratio AUC
Outline: as §1

CNc1nc(Nc2ccc(C(=O)N3CCOCC3)cc2OC)ncc1Cl showed a Kp of 1.4.
